# Assay results reported in paper PMC4182178 (Oncogene, 2014).
# Where two headings read alike, the source gives them in different places.
# Key:
# [1] = system: BCM-2665; assay: Mammosphere assay, patient-derived xenograft cells; assay type: cell-based, human; conditions: read-out: IC50 Mammosphere assay, Mean ± SEM, n ≥ 2
# How it was run: (§1)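 Patient-derived breast tumors serially grown in SCID/Beige mouse fat pad were excised, minced, collagenase-digested, mesh-filtered and suspended as single cells in MEGM+. Cells were plated in serum-free, growth-factor-enriched medium in low-attachment plates ± test compound (0/0.1/0.3/1/3/10/100 μM), fed twice weekly, and counted by automated colony counter after 5–12 days. Percent of untreated colony number was fitted for IC50.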
# [2] = system: Stat3-regulated genes; assay: mRNA of Stat3-regulated genes in MDA-MB 468 xenograft tumors; assay type: in vivo, nude mice; conditions: 15 mg/Kg; vs vehicle; p<0.05; listed as PL
# How it was run: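 mRNA levels of Stat3-regulated genes were measured by Q-RT-PCR in excised tumors from nude mice bearing subcutaneous MDA-MB-468 xenografts. Mice had been treated i.p. with test compound 15 mg/Kg in DMSO or with vehicle, 5 days/week for 3 weeks. Values were normalized to β-actin and compared against vehicle-treated tumors.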
# [3] = system: MEF/GFP-Stat3α cells; assay: Anchorage-independent colony growth and MTT viability of MEF/GFP-Stat3α cells; assay type: cell-based; conditions: 3μM of PL
# How it was run: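 Stat3−/− MEFs stably expressing GFP-Stat3α were grown under anchorage-independent conditions with increasing doses of test compound, then photographed. Mean colony number from duplicate wells was taken as a percentage of DMSO-treated cells. Viability by MTT was also expressed relative to DMSO-treated cells. IC50 values were fitted against log concentration.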
# [4] = system: MDA-MB-231 cells; assay: Anchorage independent growth; assay type: cell-based, human
# [5] = system: Stat3-regulated genes; assay: Quantitative RT-PCR of Stat3-regulated genes in MDA-MB-468 cells; assay type: cell-based, human; conditions: 30 μM, 6–8 hr
# [6] = system: GFP+ SUM159PT cells; assay type: cell-based; conditions: PL 3 and 10 μM
# How it was run: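 SUM159PT cells carrying a lentiviral Stat3-GFP reporter (GFP driven by four M67 repeats) were grown as xenografts in pre-cleared mammary glands of SCID/Beige mice. Excised tumors were digested to single cells and FACS-sorted into GFP+ and GFP− populations. Mammosphere formation efficiency was then assayed in MEGM+ without or with test compound.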
# [7] = system: cleaved caspase 3; assay: Cleaved caspase 3 in MDA-MB-468 cells; assay type: cell-based, human; conditions: PL 30μM, 12 hrs
# How it was run: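 MDA-MB-468 cells were exposed to 30 μM test compound and sampled over 15 min to 24 h. Cleaved caspase 3 and GAPDH were measured in whole protein by Luminex bead immunoassay. GAPDH-normalized active caspase 3 was expressed as a percentage of the pre-treatment value.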
# [8] = system: T-47D; assay: Anchorage independent growth; assay type: cell-based, human
# [9] = system: MCF 10A; assay: Anchorage independent growth; assay type: cell-based
# [10] = Toxicity in mice; assay type: in vivo; conditions: up to a dose of 30 mg/Kg/day for 14 days
# [11] = system: Stat3 phosphorylation; assay: Phosphoflow assay, G-CSF stimulated Stat3 phosphorylation in Kasumi-1 cells; assay type: cell-based; conditions: read-out: IC50 G-CSF stimulated Stat3 phosphorylation, Mean ± SEM, n ≥ 2, G-CSF 10 ng/ml 15′
# [12] = system: Stat3 phosphorylation; assay: Constitutive Stat3 phosphorylation in breast cancer cell lines; assay type: cell-based, human; conditions: for IC50: read-out: IC50 Constitutive Stat3 phosphorylation, Mean ± SEM, n ≥ 2
# [13] = system: MDA-MB-468 tumor xenografts; assay: Human breast cancer cell line xenograft assay, tumor growth; assay type: in vivo, nude mice; conditions: 15 mg/Kg body weight/day IP, 21 days; p < 0.05
# [14] = molecular target: glutathione S-transferase pi 1 (GSTP1); conditions: read-out: IC50 for GSTP1 inhibition; cited from earlier work
# [15] = system: MDA-MB-468 cells; assay: Anchorage independent growth; assay type: cell-based, human
# [16] = system: Hs 578T cells; assay: Anchorage independent growth; assay type: cell-based, human; conditions: read-out: IC50 Anchorage independent growth (MTT), Mean ± SEM, n ≥ 2
# How it was run: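 Cells grown in triplicate in ultra-low-attachment 96-well plates in complete DMEM ± test compound (0/0.1/0.3/1/3/10/100 μM) for 48–72 hrs. Viable cells were quantitated by MTT. Relative % viability was calculated as treated ÷ untreated × 100 and plotted against log concentration. IC50 was derived from ≥2 replicate experiments.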
# [17] = system: MC1; assay: Mammosphere assay, patient-derived xenograft cells; assay type: cell-based, human; conditions: read-out: IC50 Mammosphere assay, Mean ± SEM, n ≥ 2
# How it was run: as §1
# [18] = system: ZR-75-1; assay: Anchorage independent growth; assay type: cell-based
# [19] = system: MDA-MB-453; assay: Anchorage independent growth; assay type: cell-based
# [20] = system: MCF-7; assay: Anchorage independent growth; assay type: cell-based, human
# [21] = system: MCF-12A; assay: Anchorage independent growth; assay type: cell-based
# [22] = system: Sum159PT; assay: Anchorage independent growth; assay type: cell-based
# [23] = molecular target: GFP-Stat3α (Homo sapiens, UniProt P40763); assay type: cell-based
# Sequence of GFP-Stat3α (P40763 whole entry): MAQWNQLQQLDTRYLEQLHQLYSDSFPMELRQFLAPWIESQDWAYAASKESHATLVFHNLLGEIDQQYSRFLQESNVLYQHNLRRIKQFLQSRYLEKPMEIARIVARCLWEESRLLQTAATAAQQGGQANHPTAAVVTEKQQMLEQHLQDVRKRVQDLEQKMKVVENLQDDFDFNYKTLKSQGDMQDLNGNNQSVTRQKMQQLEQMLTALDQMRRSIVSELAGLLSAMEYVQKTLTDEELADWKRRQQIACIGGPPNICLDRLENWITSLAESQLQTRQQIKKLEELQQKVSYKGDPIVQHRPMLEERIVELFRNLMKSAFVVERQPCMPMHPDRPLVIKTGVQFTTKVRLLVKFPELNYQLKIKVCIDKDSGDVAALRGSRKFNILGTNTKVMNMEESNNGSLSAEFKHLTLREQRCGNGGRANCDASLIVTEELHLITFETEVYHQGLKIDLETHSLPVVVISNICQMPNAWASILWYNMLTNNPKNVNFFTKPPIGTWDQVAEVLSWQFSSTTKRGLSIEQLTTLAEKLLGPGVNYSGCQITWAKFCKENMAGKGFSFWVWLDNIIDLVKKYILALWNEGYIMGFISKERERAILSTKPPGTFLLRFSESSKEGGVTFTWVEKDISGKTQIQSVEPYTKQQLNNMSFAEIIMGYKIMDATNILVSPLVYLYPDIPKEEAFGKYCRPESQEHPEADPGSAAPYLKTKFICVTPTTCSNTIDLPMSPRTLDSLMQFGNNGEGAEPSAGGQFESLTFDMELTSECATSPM
# [24] = read-out: Anchorage Independent Growth IC50, 16 hrs
# [25] = read-out: Anchorage independent Growth IC50, 80 hrs
# [26] = read-out: Anchorage independent Growth IC50, 80 hrs, no sensitivity taken as 100 μM
compound,measurement,setting,value
"COc1cc(/C=C/C(=O)N2CCC=CC2=O)cc(OC)c1OC [Piperlongumine, piperlongumine]",IC50,[1],100 nM
same,reduction of β-actin-normalized BcL-xL mRNA in tumors,[2],~ 50%
same,reduction of β-actin-normalized Survivin mRNA in tumors,[2],~ 50%
same,spheroid colony formation,[3],completely abrogating
same,IC50,"[4]; read-out: Anchorage Independent Growth IC50, 16 hrs, MDA-MB-231",9200 nM
same,IC50,"[4]; read-out: Anchorage independent Growth IC50, 80 hrs, MDA-MB-231",300 nM
same,IC50,"[4]; read-out: IC50 Anchorage independent growth (MTT), MDA-MB 231, Mean ± SEM, n ≥ 2",1200 ± 1800 nM
same,increase of FAS (CD95) mRNA,[5],two fold
same,mammosphere formation by GFP+ cells,[6],completely inhibited
same,increase of caspase 3 cleavage compared to earlier time points,[7],~ 12 fold
same,IC50,[8]; [24],42 µM
same,IC50,[8]; [25],0.3 µM
same,IC50,"[9]; read-out: Anchorage Independent Growth IC50, 16 hrs, no sensitivity taken as 100 μM",> 100 µM
same,IC50,[9]; [26],> 100 µM
same,toxicity in mice,[10],non-toxic
same,IC50,[11],3.7 ± 1.7 µM
same,"effect on levels of total Stat3 or pStat1, pStat5 and total Stat1","[12]; MDA-MB-231 and MDA-MB-468 (pStat1, pStat5, total Stat1 in MDA-MB-468)",without substantially affecting
same,reduction of pStat3 levels at 15 min,"[12]; MDA-MB-468, PL 30 μM",> 50%
same,time of maximal reduction of pStat3,"[12]; MDA-MB-468, PL 30 μM",≤ 30 min
same,pStat3 levels in the GFP+ cells,"[12]; Sum159PT xenograft-derived GFP+ cells, increasing doses of PL",decreased
same,IC50,[12]; MDA-MB 231,400 ± 500 nM
same,IC50,[12]; MDA-MB 468,2800 ± 2100 nM
same,reduction of tumor weight,[13],> 50%
same,IC50,[14],~100 µM
same,IC50,"[15]; read-out: Anchorage Independent Growth IC50, 16 hrs, MDA-MB-468",2800 nM
same,IC50,"[15]; read-out: Anchorage independent Growth IC50, 80 hrs, MDA-MB-468",900 nM
same,IC50,"[15]; read-out: IC50 Anchorage independent growth (MTT), MDA-MB 468, Mean ± SEM, n ≥ 2",4600 ± 4800 nM
same,IC50,[16],200 ± 100 nM
same,IC50,[17],4.2 ± 2.3 µM
same,IC50,[18]; [24],80.6 µM
same,IC50,[18]; [25],0.8 µM
same,IC50,[19]; [24],15.5 µM
same,IC50,[19]; [25],1.7 µM
same,IC50,[20]; [24],7 µM
same,IC50,[20]; [25],3.6 µM
same,IC50,[21]; [24],16.2 µM
same,IC50,[21]; [26],> 100 µM
same,IC50,[22]; [24],12.9 µM
same,IC50,[22]; [25],0.8 µM
"O=C1C=CC(=O)c2c1ccc1c2ccc2ccccc21 [chrysene 1,4 quinone]",IC50,[23],10 µM
